{"source": "ChEMBL document CHEMBL4373638", "about": "“Anthranilic amide and imidazobenzothiadiazole compounds disrupt Mycobacterium tuberculosis membrane potential” (Medchemcomm, 2019)", "key": {"[1]": {"tested_on": "Mycobacterium tuberculosis", "assay": "Antitubercular activity against non-replicating Mycobacterium tuberculosis H37Rv assessed as microbial killing at 115 to 230 uM at pH 5.5", "assay_type": "functional, organism-based", "settings": "TDE = time-dependent effect", "in_short": "(§1)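 Non-replicating kill kinetics: late-log H37Rv (OD590 0.6–1.0) resuspended in phosphate citrate buffer with 0.05% tyloxapol, inoculated at ~10⁶ CFU mL⁻¹, compound added (2% DMSO final), incubated standing at 37 °C; aliquots plated for CFU every 7 days, plates counted after 4 weeks at 37 °C.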"}, "HepG2 [2]": {"tested_on": "HepG2", "assay": "Disruption of mitochondrial membrane potential in human HepG2 cells at less than IC50 concentration after 30 mins by DiOC2 probe based fluorescence assay", "assay_type": "ADME, cell-based", "settings": "hepg2, 0.5 h"}, "[3]": {"tested_on": "Mycobacterium tuberculosis", "assay": "Disruption of membrane potential loss in Mycobacterium tuberculosis H37Rv at < MBC concentration at pH 4.5 after 15 mins measured at pH 6.8 by DiOC2 probe based fluorescence assay", "assay_type": "functional, organism-based"}, "[4]": {"tested_on": "Mycobacterium tuberculosis", "assay": "Disruption of membrane potential loss in Mycobacterium tuberculosis H37Rv at MBC concentration at pH 4.5 after 15 mins measured at pH 5.6 by DiOC2 probe based fluorescence assay", "assay_type": "functional, organism-based", "in_short": "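Mid-log Mtb grown in 7H9-OADC-Tw, concentrated to OD590 ~1.0 in 7H9-Tw adjusted to assay pH (6.8 or 5.6), loaded with 15 μM DiOC2 for 20 min at RT, washed, then exposed to 2-fold serial dilutions for 15 min at RT; red (488/650 nm) to green (488/530 nm) fluorescence ratio; CCCP positive, DMSO vehicle controls; representative of two runs.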"}, "HepG2 [5]": {"tested_on": "HepG2", "assay": "Disruption of mitochondrial membrane potential in human HepG2 cells up to 200 uM after 30 mins by DiOC2 probe based fluorescence assay", "assay_type": "ADME, cell-based", "settings": "hepg2, 0.5 h"}, "[6]": {"tested_on": "Mycobacterium tuberculosis", "assay": "Antitubercular activity against non-replicating Mycobacterium tuberculosis H37Rv assessed as log reduction in CFU at 10 to 100 uM at pH 4.5 to 6.8 after 7 days", "assay_type": "functional"}, "RAW264.7": {"tested_on": "RAW264.7", "assay": "Cytotoxicity against mouse RAW264.7 cells", "assay_type": "cell-based"}, "[7]": {"tested_on": "Mycobacterium tuberculosis", "assay": "Antitubercular activity against Mycobacterium tuberculosis H37Rv infected in mouse RAW264.7 cells", "assay_type": "functional, organism-based"}, "[8]": {"tested_on": "Mycobacterium tuberculosis", "assay": "Antitubercular activity against non-replicating Mycobacterium tuberculosis H37Rv assessed as microbial killing at 125 to 250 uM at pH 5.5", "assay_type": "functional, organism-based", "settings": "TDE = time-dependent effect", "in_short": "as §1"}, "[9]": {"tested_on": "Mycobacterium tuberculosis", "assay": "Antitubercular activity against non-replicating Mycobacterium tuberculosis H37Rv assessed as microbial killing at 145 to 290 uM at pH 5.5", "assay_type": "functional, organism-based", "settings": "TDE = time-dependent effect", "in_short": "as §1"}, "[10]": {"tested_on": "Mycobacterium tuberculosis", "assay": "Antitubercular activity against non-replicating Mycobacterium tuberculosis H37Rv assessed as microbial killing at 130 to 260 uM at pH 5.5", "assay_type": "functional, organism-based", "settings": "TDE = time-dependent effect", "in_short": "as §1"}}, "note": "Calls of active or inactive are those of the source. The rule behind the calls is not given here.", "data": [{"smiles": "O=C(Nc1ccc(Cl)cc1)c1ccccc1NS(=O)(=O)c1ccc(Br)cc1", "values": [{"measurement": "Activity", "setting": "[1]", "result": "Tde"}]}, {"smiles": "CN(C(=O)c1ccccc1NS(=O)(=O)c1ccc(Br)cc1)c1ccc(Cl)cc1Cl", "values": [{"measurement": "Activity", "setting": "HepG2 [2]", "result": "Toxic"}, {"measurement": "Activity", "setting": "[3]", "result": "Active"}, {"measurement": "Activity", "setting": "[4]", "result": "Active"}]}, {"smiles": "O=C(Nc1ccc(Cl)cc1Cl)c1ccccc1NS(=O)(=O)c1ccc(Br)cc1", "values": [{"measurement": "Activity", "setting": "[3]", "result": "Active"}, {"measurement": "Activity", "setting": "[4]", "result": "Active"}]}, {"smiles": "NC(=O)c1ccccc1NS(=O)(=O)c1ccc(Br)cc1", "values": [{"measurement": "Activity", "setting": "[4]", "result": "inactive"}, {"measurement": "Activity", "setting": "HepG2 [5]", "result": "Non-Toxic"}]}, {"smiles": "O=[N+]([O-])c1cc2nc(C(F)(F)F)[nH]c2c2nsnc12", "values": [{"measurement": "Activity", "setting": "[6]", "result": ">4", "unit": "log10CFU"}]}, {"smiles": "Cc1nnc(Sc2ccc3nsnc3c2[N+](=O)[O-])s1", "values": [{"measurement": "Activity", "setting": "HepG2 [2]", "result": "Toxic"}]}, {"smiles": "O=[N+]([O-])c1c(Sc2ccccn2)ccc2nsnc12", "values": [{"measurement": "Activity", "setting": "HepG2 [2]", "result": "Toxic"}]}, {"smiles": "CCNc1ccccc1C(=O)Nc1ccc(Cl)cc1Cl", "values": [{"measurement": "Activity", "setting": "[4]", "result": "Active"}, {"measurement": "Activity", "setting": "HepG2 [5]", "result": "Non-Toxic"}]}, {"smiles": "CCCCNC(=O)c1ccccc1NS(=O)(=O)c1ccc(Br)cc1", "values": [{"measurement": "Activity", "setting": "HepG2 [2]", "result": "Toxic"}, {"measurement": "Activity", "setting": "[3]", "result": "Active"}, {"measurement": "Activity", "setting": "[4]", "result": "Active"}]}, {"smiles": "CCN(C)c1ccccc1C(=O)Nc1ccc(Cl)cc1Cl", "values": [{"measurement": "Activity", "setting": "RAW264.7", "result": "Toxic"}, {"measurement": "Activity", "setting": "[7]", "result": "Active"}]}, {"smiles": "Cc1ccc(S(=O)(=O)Nc2ccccc2C(=O)Nc2ccc(Cl)cc2Cl)cc1", "values": [{"measurement": "Activity", "setting": "[8]", "result": "Tde"}]}, {"smiles": "CS(=O)(=O)Nc1ccccc1C(=O)Nc1ccc(Cl)cc1Cl", "values": [{"measurement": "Activity", "setting": "[9]", "result": "Tde"}]}, {"smiles": "O=C(Nc1ccccc1)c1ccccc1NS(=O)(=O)c1ccc(Br)cc1", "values": [{"measurement": "Activity", "setting": "HepG2 [2]", "result": "Toxic"}, {"measurement": "Activity", "setting": "[4]", "result": "Active"}]}, {"smiles": "O=C(Nc1ccccn1)c1ccccc1NS(=O)(=O)c1ccc(Br)cc1", "values": [{"measurement": "Activity", "setting": "[10]", "result": "Tde"}]}]}
